ChEMBL document CHEMBL3045403, “chemical composition, plant genetic differences, antimicrobial and antifungal activity investigation of the essential oil of Rosmarinus officinalis L” (J Agric Food Chem, 2004)
Active and inactive are the calls of the source. The calls are words filed in the database; no cut-off is given here.

How the values were obtained:
Fusarium graminearum [1] = experiment: Antifungal activity against Fusarium graminearum assessed as mycelial growth inhibition after 4 to 12 days; assay type: functional, organism-based
Method in brief: (§1)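 Mycelial fragments (6 mm diameter, from 10-day cultures) were seeded on PDA in Petri dishes. Essential oil was added at 450 and 900 µL/mL, and plates were sealed and incubated in the dark at 22 °C. Controls received distilled water instead of oil. Mean diametric colony growth was read at 4, 8 and 12 days. Inhibition % = 100(C − T)/C, where C is the control diameter and T the oil-treated diameter.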

Fusarium culmorum = experiment: Antifungal activity against Fusarium culmorum assessed as mycelial growth inhibition after 4 to 12 days; assay type: functional, organism-based
Method in brief: (§2)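 Mycelial plugs (6 mm, 10-day-old cultures) inoculated on PDA in Petri dishes; essential oil added at 450 and 900 µL/mL; dishes sealed with Parafilm and held in the dark at 22 °C. Control: PDA plus distilled water. Mean colony diameter measured at 4, 8 and 12 days; inhibition I = 100(C − T)/C. Plates without growth were transferred to plain PDA for 48 h to tell fungistatic from fungicidal.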

Rhizoctonia solani = experiment: Antifungal activity against Rhizoctonia solani assessed as mycelial growth inhibition after 4 to 12 days; assay type: functional, organism-based; method in brief: as §2
[2] = tested on: Staphylococcus epidermidis; experiment: Antimicrobial activity against Staphylococcus epidermidis ATCC 12228 assessed as growth inhibition after 24 hr by broth microdilution method; assay type: functional
Method in brief: (§3)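 Broth microdilution. Oils prepared as […] in DMSO and diluted in the plates to 3.5–900 µL/mL. Inoculum 5×10^5 cfu/mL, checked by plating on PDA. Incubated aerobically for 24 h at 37 °C (C. albicans at 30 °C). MIC taken as the first well, in ascending order, with no pellet or turbidity. MBC (99.9% kill) from 25 µL subcultured on PDA overnight at 37 °C. Three repeats.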

Staphylococcus aureus = experiment: Antimicrobial activity against Staphylococcus aureus ATCC 6538 assessed as growth inhibition after 24 hr by broth microdilution method; assay type: functional; method in brief: as §3
[3] = tested on: Fusarium oxysporum f. sp. lycopersici; experiment: Antifungal activity against Fusarium oxysporum f. sp. lycopersici assessed as mycelial growth inhibition after 4 to 12 days; assay type: functional, organism-based; method in brief: as §2
Pseudomonas aeruginosa = experiment: Antimicrobial activity against Pseudomonas aeruginosa ATCC 9027 assessed as growth inhibition after 24 hr by broth microdilution method; assay type: functional; method in brief: as §3
Candida albicans = experiment: Antimicrobial activity against Candida albicans ATCC 14053 assessed as growth inhibition after 24 hr by broth microdilution method; assay type: functional; method in brief: as §3
Botrytis cinerea = experiment: Antifungal activity against Botryotinia fuckeliana assessed as mycelial growth inhibition after 4 to 12 days; assay type: functional, organism-based; method in brief: as §2
Escherichia coli = experiment: Antimicrobial activity against Escherichia coli ATCC 8739 assessed as growth inhibition after 24 hr by broth microdilution method; assay type: functional; method in brief: as §3
Fusarium graminearum [4] = experiment: Induction of growth of Fusarium graminearum after 4 to 12 days; assay type: organism-based; conditions: in vivo; method in brief: as §1

| SMILES | growth inhibition (GI) (Fusarium graminearum [1]) | growth inhibition (GI) (Fusarium culmorum) | growth inhibition (GI) (Rhizoctonia solani) | MIC [2] [uL/ml] | MIC (Staphylococcus aureus) [uL/ml] | growth inhibition (GI) [3] | MIC (Pseudomonas aeruginosa) [uL/ml] | MIC (Candida albicans) [uL/ml] | growth inhibition (GI) (Botrytis cinerea) | MIC (Escherichia coli) [uL/ml] | Activity (Fusarium graminearum [4]) |
| --- | --- | --- | --- | --- | --- | --- | --- | --- | --- | --- | --- |
| C=C1[C@@H]2CC[C@@H](C2)C1(C)C [(-)-CAMPHENE] | inactive | inactive | inactive | >900 | >900 | inactive | >900 | >900 | inactive | >900 | Toxic |
| CC1=CCC2CC1C2(C)C (stereo not drawn) [ALPHA-PINENE] | inactive | inactive | inactive | >900 | >900 | inactive | >900 | >900 | inactive | >900 | Toxic |
| CC1(C)C2CCC1(C)C(O)C2 (stereo not given) [BORNEOL] | inactive | inactive | inactive | >900 | >900 | inactive | >900 | >900 | inactive | >900 | Toxic |
| CC12CCC(CC1=O)C2(C)C (stereo not given) [CAMPHOR] | inactive | inactive | inactive | >900 | >900 | inactive | >900 | >900 | inactive | >900 | Toxic |
| CC1=CC(=O)[C@@H]2C[C@H]1C2(C)C [VERBENONE] | inactive | inactive | inactive | >900 | >900 | inactive | >900 | >900 | inactive | >900 | Toxic |
